Reference: ChEMBL document CHEMBL2311390, “Synthesis and preliminary evaluation of pharmacological properties of some piperazine derivatives of xanthone” (Bioorg Med Chem, 2013)

What was measured:
Rattus norvegicus [1] = experiment: Hypotensive activity in normotensive Wistar rat assessed as reduction of diastolic blood pressure at 1.25 mg/kg, iv after 30 mins; type: functional, Artery
Outline: (§1)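 Male normotensive Wistar rats were anaesthetised with thiopental 75 mg/kg ip. The right carotid artery was cannulated with heparinised saline for pressure recording. After 5 min of stabilisation, compound was injected into the tail vein at 1 mL/kg. Systolic and diastolic pressure were followed up to 60 min. Data are means ± SEM of 5–6 rats, analysed by one-way ANOVA.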

Rattus norvegicus [2] = experiment: Cardiotoxicity in Wistar rat assessed as hear beats per min at 5 mg/kg, iv after 10 mins by ECG analysis; type: toxicity, organism-based; design: dose 5 mg/kg, route intravenous; conditions: in vivo
Rattus norvegicus [3] = experiment: Cardiotoxicity in Wistar rat assessed as QRS interval at 5 mg/kg, iv after 5 mins by ECG analysis; type: toxicity, organism-based; design: dose 5 mg/kg, route intravenous; conditions: in vivo
Outline: (§2)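 Male normotensive Wistar rats, 170–350 g, six per group. Compound given iv at a constant volume of 1 mL/kg. ECG was recorded just before dosing and at 1, 5 and 15 min after. PQ, QRS and QT intervals and heart rate were read from the trace. Groups were compared by one-way ANOVA.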

Rattus norvegicus [4] = experiment: Cardiotoxicity in Wistar rat assessed as PQ interval at 5 mg/kg, iv after 5 mins by ECG analysis; type: toxicity, organism-based; design: dose 5 mg/kg, route intravenous; conditions: in vivo; outline: as §2
[5] = Displacement of [3H]CGP-12177 from beta1-adrenergic receptor in rat cerebral cortex by liquid scintillation counting; type: tissue-based
Outline: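 Rat cerebral cortex was homogenised in ice-cold 50 mM Tris-HCl pH 7.6 and spun at 20,000 g for 20 min at 0–4 °C, then washed once. Radioligands: [3H]prazosin 0.2 nM for α1, [3H]clonidine 2 nM for α2, [3H]CGP-12177 0.2 nM for β1. Test compounds were run at 7–8 concentrations from 10^-11 to 10^-4 M. Nonspecific binding was defined with phentolamine (α1), clonidine (α2) or propranolol (β1). Counting was by liquid scintillation, in duplicate. Ki was derived by Cheng–Prusoff from 2–3 experiments.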

Rattus norvegicus [6] = experiment: Hypotensive activity in normotensive Wistar rat assessed as reduction of diastolic blood pressure at 2.5 mg/kg, iv after 60 mins; type: functional, Artery
Outline: as §1, with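 “rats (170–350 g)” for “rats”, “heparin-saline tubing” for “heparinised saline”, “After a” for “After”, “min” for “min of”, “a caudal” for “the tail”, “animals, compared” for “rats, analysed”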

Rattus norvegicus [7] = experiment: Hypotensive activity in normotensive Wistar rat assessed as reduction of diastolic blood pressure at 2.5 mg/kg, iv after 20 mins; type: functional, Artery
Outline: as §1, with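 “rats (170–350 g)” for “rats”, “heparin-saline tubing” for “heparinised saline”, “After a” for “After”, “min” for “min of”, “a caudal” for “the tail”, “animals, compared” for “rats, analysed”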

Rattus norvegicus [8] = experiment: Hypotensive activity in normotensive Wistar rat assessed as reduction of diastolic blood pressure at 2.5 mg/kg, iv after 30 mins; type: functional, Artery
Outline: as §1, with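 “rats (170–350 g)” for “rats”, “heparin-saline tubing” for “heparinised saline”, “After a” for “After”, “min” for “min of”, “a caudal” for “the tail”, “animals, compared” for “rats, analysed”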

Rattus norvegicus [9] = experiment: Hypotensive activity in normotensive Wistar rat assessed as reduction of diastolic blood pressure at 2.5 mg/kg, iv after 10 mins; type: functional, Artery
Outline: as §1, with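 “rats (170–350 g)” for “rats”, “heparin-saline tubing” for “heparinised saline”, “After a” for “After”, “min” for “min of”, “a caudal” for “the tail”, “animals, compared” for “rats, analysed”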

Rattus norvegicus [10] = experiment: Hypotensive activity in normotensive Wistar rat assessed as reduction of systolic blood pressure at 2.5 mg/kg, iv after 60 mins; type: functional, Artery
Outline: as §1, with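 “rats (170–350 g)” for “rats”, “heparin-saline tubing” for “heparinised saline”, “After a” for “After”, “min” for “min of”, “a caudal” for “the tail”, “animals, compared” for “rats, analysed”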

Rattus norvegicus [11] = experiment: Hypotensive activity in normotensive Wistar rat assessed as reduction of diastolic blood pressure at 2.5 mg/kg, iv after 5 mins; type: functional, Artery
Outline: as §1, with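 “rats (170–350 g)” for “rats”, “heparin-saline tubing” for “heparinised saline”, “After a” for “After”, “min” for “min of”, “a caudal” for “the tail”, “animals, compared” for “rats, analysed”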

Rattus norvegicus [12] = experiment: Hypotensive activity in normotensive Wistar rat assessed as reduction of systolic blood pressure at 2.5 mg/kg, iv after 30 mins; type: functional, Artery
Outline: as §1, with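 “rats (170–350 g)” for “rats”, “heparin-saline tubing” for “heparinised saline”, “After a” for “After”, “min” for “min of”, “a caudal” for “the tail”, “animals, compared” for “rats, analysed”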

Rattus norvegicus [13] = experiment: Hypotensive activity in normotensive Wistar rat assessed as reduction of systolic blood pressure at 2.5 mg/kg, iv after 10 mins; type: functional, Artery
Outline: as §1, with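 “rats (170–350 g)” for “rats”, “heparin-saline tubing” for “heparinised saline”, “After a” for “After”, “min” for “min of”, “a caudal” for “the tail”, “animals, compared” for “rats, analysed”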

Rattus norvegicus [14] = experiment: Hypotensive activity in normotensive Wistar rat assessed as reduction of systolic blood pressure at 2.5 mg/kg, iv after 20 mins; type: functional, Artery
Outline: as §1, with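 “rats (170–350 g)” for “rats”, “heparin-saline tubing” for “heparinised saline”, “After a” for “After”, “min” for “min of”, “a caudal” for “the tail”, “animals, compared” for “rats, analysed”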

Rattus norvegicus [15] = experiment: Hypotensive activity in normotensive Wistar rat assessed as reduction of systolic blood pressure at 2.5 mg/kg, iv after 5 mins; type: functional, Artery
Outline: as §1, with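 “rats (170–350 g)” for “rats”, “heparin-saline tubing” for “heparinised saline”, “After a” for “After”, “min” for “min of”, “a caudal” for “the tail”, “animals, compared” for “rats, analysed”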

## Cl.Cl.Cl.O=c1c2ccc(Cl)cc2oc2c(OCC(O)CN3CCN(CCOc4ccccc4)CC3)cccc12 (racemic)
Rattus norvegicus [1]
  Activity: 100.6 mmHg

## Cl.Cl.Cl.O=c1c2ccc(Cl)cc2oc2c(OCC(O)CN3CCN(C/C=C/c4ccccc4)CC3)cccc12 (racemic)
Rattus norvegicus [2]
  Activity: 324.3 bpm
Rattus norvegicus [3]
  Activity: 20.2 ms
Rattus norvegicus [4]
  Activity: 45.7 ms
[5]
  Ki: 43 µM
Rattus norvegicus [6]
  Activity: 108.6 mmHg
Rattus norvegicus [7]
  Activity: 110.4 mmHg
Rattus norvegicus [8]
  Activity: 110.8 mmHg
Rattus norvegicus [9]
  Activity: 110.6 mmHg
Rattus norvegicus [10]
  Activity: 126.8 mmHg
Rattus norvegicus [11]
  Activity: 103.2 mmHg
Rattus norvegicus [12]
  Activity: 129.8 mmHg
Rattus norvegicus [13]
  Activity: 133 mmHg
Rattus norvegicus [14]
  Activity: 130.8 mmHg
Rattus norvegicus [15]
  Activity: 125 mmHg

## Cl.Cl.Cl.O=c1c2ccc(Cl)cc2oc2c(OCC(O)CN3CCN(Cc4ccccc4)CC3)cccc12 (racemic)
Rattus norvegicus [6]
  Activity: 134.2 mmHg
Rattus norvegicus [7]
  Activity: 134.5 mmHg
Rattus norvegicus [8]
  Activity: 134.2 mmHg
Rattus norvegicus [9]
  Activity: 132.2 mmHg
Rattus norvegicus [10]
  Activity: 151.2 mmHg
Rattus norvegicus [11]
  Activity: 128.7 mmHg
Rattus norvegicus [12]
  Activity: 152.2 mmHg
Rattus norvegicus [13]
  Activity: 149.5 mmHg
Rattus norvegicus [14]
  Activity: 152.5 mmHg
Rattus norvegicus [15]
  Activity: 147.2 mmHg

## Cl.Cl.O=c1c2ccccc2oc2c(OCC(O)CN3CCN(C/C=C/c4ccccc4)CC3)cccc12 (racemic)
Rattus norvegicus [2]
  Activity: 311.3 bpm
Rattus norvegicus [3]
  Activity: 23.4 ms
Rattus norvegicus [4]
  Activity: 41.5 ms
[5]
  Ki: 5.2 µM
Rattus norvegicus [6]
  Activity: 105 mmHg
Rattus norvegicus [7]
  Activity: 114 mmHg
Rattus norvegicus [8]
  Activity: 110.8 mmHg
Rattus norvegicus [9]
  Activity: 117.2 mmHg
Rattus norvegicus [10]
  Activity: 125.6 mmHg
Rattus norvegicus [11]
  Activity: 118.4 mmHg
Rattus norvegicus [12]
  Activity: 132.6 mmHg
Rattus norvegicus [13]
  Activity: 144.2 mmHg
Rattus norvegicus [14]
  Activity: 139.8 mmHg
Rattus norvegicus [15]
  Activity: 144.2 mmHg
